In ChEMBL document CHEMBL1781979, “The discovery of novel calcium sensing receptor negative allosteric modulators” (Bioorg Med Chem Lett, 2009):
Active and inactive are the calls of the source. No cut-off for these calls is given here.

Columns and labels:
[1] = target: T1, Extracellular calcium-sensing receptor (Homo sapiens, UniProt P41180); assay: Negative allosteric modulator activity at human recombinant calcium sensing receptor expressed in HEK cells; assay type: functional, cell-based, HEK293
T1 sequence (P41180 whole entry): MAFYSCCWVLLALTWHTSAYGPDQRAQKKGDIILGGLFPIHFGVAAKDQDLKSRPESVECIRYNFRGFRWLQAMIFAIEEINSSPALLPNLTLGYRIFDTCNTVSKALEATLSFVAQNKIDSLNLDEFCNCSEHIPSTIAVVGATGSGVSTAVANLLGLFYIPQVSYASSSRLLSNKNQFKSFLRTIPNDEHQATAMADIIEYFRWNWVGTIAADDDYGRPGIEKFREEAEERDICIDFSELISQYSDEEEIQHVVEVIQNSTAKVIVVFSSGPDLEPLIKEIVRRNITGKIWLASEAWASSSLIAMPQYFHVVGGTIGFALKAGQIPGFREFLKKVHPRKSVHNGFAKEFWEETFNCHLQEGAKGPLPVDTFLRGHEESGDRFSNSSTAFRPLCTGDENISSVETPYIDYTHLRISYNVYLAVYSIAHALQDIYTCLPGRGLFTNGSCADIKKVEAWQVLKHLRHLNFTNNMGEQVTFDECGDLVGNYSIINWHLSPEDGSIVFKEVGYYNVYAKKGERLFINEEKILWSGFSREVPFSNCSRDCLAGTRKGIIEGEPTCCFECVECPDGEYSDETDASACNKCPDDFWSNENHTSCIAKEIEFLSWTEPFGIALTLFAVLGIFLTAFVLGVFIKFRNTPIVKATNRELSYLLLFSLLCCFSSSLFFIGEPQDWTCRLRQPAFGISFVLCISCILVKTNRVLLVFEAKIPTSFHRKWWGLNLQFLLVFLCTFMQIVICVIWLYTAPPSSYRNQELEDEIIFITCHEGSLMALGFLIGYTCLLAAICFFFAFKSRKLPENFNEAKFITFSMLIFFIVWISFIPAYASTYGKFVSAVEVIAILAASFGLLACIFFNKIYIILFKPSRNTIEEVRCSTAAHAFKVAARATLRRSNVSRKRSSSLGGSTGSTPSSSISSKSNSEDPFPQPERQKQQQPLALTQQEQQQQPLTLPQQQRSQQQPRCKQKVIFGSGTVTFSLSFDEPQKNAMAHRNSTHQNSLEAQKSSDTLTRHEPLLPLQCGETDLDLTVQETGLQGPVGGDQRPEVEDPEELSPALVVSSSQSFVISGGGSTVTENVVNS
In short: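 Human recombinant CaSR expressed in HEK cells; potency from n = 3 determinations.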

[2] = Intrinsic clearance in rat liver microsomes assessed per mg of protein; assay type: ADME, Microsome
In short: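 Rat liver microsomes; stability expressed as intrinsic clearance in µL/min/mg of microsomal protein.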

[3] = Intrinsic clearance in human liver microsomes assessed per mg of protein; assay type: ADME, Microsome
In short: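 Stability in human liver microsomes reported as intrinsic clearance, µL/min/mg microsomal protein.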

[4] = Lipophilicity, log D of the compound; assay type: physicochemical; conditions: octanol/water
[5] = Oral bioavailability in Sprague-Dawley rat; assay type: ADME, organism-based; conditions: in vivo
Rattus norvegicus [6] = assay: Clearance in Sprague-Dawley rat at 1 mg/kg, iv; conditions: in vivo
[7] = Clearance in Sprague-Dawley rat at 1 mg/kg, iv; assay type: ADME, organism-based; set-up: dose 1 mg/kg, route intravenous; conditions: in vivo
In short: (§1)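 Intravenous dosing at 1 mg/kg to rats; volume of distribution, plasma clearance (mL/min/kg) and half-life derived from the iv plasma profile.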

[8] = Volume of distribution in Sprague-Dawley rat at 1 mg/kg, iv; assay type: ADME, organism-based; set-up: dose 1 mg/kg, route intravenous; conditions: in vivo; in short: as §1
[9] = Half life in Sprague-Dawley rat at 1 mg/kg, iv; assay type: ADME, organism-based; set-up: dose 1 mg/kg, route intravenous; conditions: in vivo; in short: as §1
[10] = Cmax in Sprague-Dawley rat at 10 mg/kg, po; assay type: ADME, organism-based; set-up: dose 10 mg/kg, route oral; conditions: in vivo
In short: (§2)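 Oral dosing at 10 mg/kg to rats; total plasma Cmax and oral bioavailability determined from plasma exposure, alongside the 1 mg/kg iv leg.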

[11] = Oral bioavailability in Sprague-Dawley rat at 10 mg/kg; assay type: ADME, organism-based; conditions: in vivo; in short: as §2
Rattus norvegicus [12] = assay: Toxicity in Sprague-Dawley rat assessed as incidence of adverse effect at 500 mg/kg in 4 day drug toleration study; assay type: organism-based; set-up: dose 500 mg/kg; conditions: in vivo, 96 h
In short: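 Rats given 500 mg/kg over a 4 day toleration study, monitored for adverse effects.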

[13] = Inhibition of cytochrome P450; assay type: ADME
Rattus norvegicus [14] = assay: Increase in PTH (1-84) release response in Sprague-Dawley rat at 10 mg/kg, po by PTH ELISA; assay type: functional, organism-based; set-up: dose 10 mg/kg
hERG (KCNH2) = hERG (KCNH2) (Homo sapiens, UniProt Q12809); assay: Inhibition of human ERG at 10 uM by whole cell voltage clamp technique
Sequence of hERG (KCNH2) (Q12809 whole entry): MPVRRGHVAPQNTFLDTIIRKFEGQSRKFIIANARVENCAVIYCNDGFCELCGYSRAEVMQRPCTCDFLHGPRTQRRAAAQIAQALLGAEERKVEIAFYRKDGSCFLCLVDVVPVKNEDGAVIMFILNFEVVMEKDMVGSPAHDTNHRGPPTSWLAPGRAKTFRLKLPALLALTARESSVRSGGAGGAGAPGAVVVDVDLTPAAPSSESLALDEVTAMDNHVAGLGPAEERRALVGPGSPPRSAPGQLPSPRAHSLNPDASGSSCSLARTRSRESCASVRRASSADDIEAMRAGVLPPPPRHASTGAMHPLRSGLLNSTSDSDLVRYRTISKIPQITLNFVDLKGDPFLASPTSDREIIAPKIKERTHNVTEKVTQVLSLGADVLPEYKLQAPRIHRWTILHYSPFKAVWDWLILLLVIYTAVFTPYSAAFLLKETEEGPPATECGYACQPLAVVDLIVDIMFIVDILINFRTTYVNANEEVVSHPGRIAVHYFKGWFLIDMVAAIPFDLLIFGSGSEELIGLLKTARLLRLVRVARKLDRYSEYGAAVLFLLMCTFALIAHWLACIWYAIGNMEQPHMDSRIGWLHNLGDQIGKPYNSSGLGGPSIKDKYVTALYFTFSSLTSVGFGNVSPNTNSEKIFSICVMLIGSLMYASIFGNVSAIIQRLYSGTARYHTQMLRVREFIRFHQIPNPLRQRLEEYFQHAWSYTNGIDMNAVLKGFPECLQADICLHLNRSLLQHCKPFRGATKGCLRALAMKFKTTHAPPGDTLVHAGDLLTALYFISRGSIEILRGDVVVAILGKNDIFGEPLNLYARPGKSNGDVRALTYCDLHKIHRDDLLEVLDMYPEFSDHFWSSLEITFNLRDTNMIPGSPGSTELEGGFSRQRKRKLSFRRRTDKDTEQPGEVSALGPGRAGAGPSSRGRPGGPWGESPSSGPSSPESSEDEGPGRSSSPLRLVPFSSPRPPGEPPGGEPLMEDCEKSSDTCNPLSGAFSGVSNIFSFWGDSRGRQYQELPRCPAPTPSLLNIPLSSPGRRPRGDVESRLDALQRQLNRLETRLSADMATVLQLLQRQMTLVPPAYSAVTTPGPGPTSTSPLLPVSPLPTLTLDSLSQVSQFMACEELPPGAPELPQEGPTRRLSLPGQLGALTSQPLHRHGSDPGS

[15] = target: Extracellular calcium-sensing receptor (Homo sapiens) (UniProt P41180); assay: Negative allosteric modulator activity at human calcium sensing receptor expressed in HEK cells

IC50 [1] [µM]	microsomal CLint [2] [µL/min/mg]	microsomal CLint [3] [µL/min/mg]	logD [4]	Compound	other results
0.023	> 100	157	–	CC(C)(Cc1ccc2ccccc2c1)NC[C@@H](O)COc1cccc(Cl)c1C#N	–
0.056	35	19	2.6	CC(C)(CC1Cc2ccccc2C1)NC[C@@H](O)COc1cc(C2CC3CC2C2C(C(=O)O)C32)cc(F)c1F (mixture of isomers)	–
0.9	50	15	–	CC(C)(CC1Cc2ccccc2C1)NC[C@@H](O)COc1cccc(C2CC3CC2C2C(C(=O)O)C32)c1 (mixture of isomers)	–
0.006	25	17	2	CC(C)(CC1Cc2ccccc2C1)NC[C@@H](O)COc1cc(C2CC3CC2C2C(C(=O)O)C32)ccc1C#N (mixture of isomers)	bioavailability [5]: < 10%; CL (Rattus norvegicus [6]): 83 mL/min/kg; clearance [7]: 70 mL/min/kg; Vd [8]: 5 L/kg; half-life [9]: 1.5 h
3.5	38	23	–	Cc1ccc(CC(C)(C)NC[C@@H](O)COc2cccc(C3CC4CC3C3C(C(=O)O)C43)c2)cc1F (mixture of isomers)	–
0.3	–	20	–	Cc1ccc(CC(C)(C)NC[C@@H](O)COc2cc(C3CC4CC3C3C(C(=O)O)C43)ccc2F)cc1F (mixture of isomers)	–
0.023	27	15	2.3	Cc1ccc(CC(C)(C)NC[C@@H](O)COc2cc(C3CC4CC3C3C(C(=O)O)C43)ccc2C#N)cc1F (mixture of isomers)	bioavailability [5]: < 10%; CL (Rattus norvegicus [6]): 83 mL/min/kg; clearance [7]: 70 mL/min/kg; Vd [8]: 5 L/kg; half-life [9]: 1.5 h
0.35	< 10	9	–	CC(C)(CN1Cc2ccccc2C1=O)NC[C@@H](O)COc1cc(C2CC3CC2C2C(C(=O)O)C32)ccc1C#N (mixture of isomers)	–
0.025	45	35	2.4	Cc1ccc(CC(C)(C)NC[C@@H](O)CO[C@H](C)c2ccccc2C2CC3CC2C2C(C(=O)O)C32)cc1F (mixture of isomers)	Cmax [10]: 1000 nM; bioavailability [11]: > 60%; Activity (Rattus norvegicus [12]): Non-toxic; inhibition (INH) [13]: Not Active; Activity (Rattus norvegicus [14]): Active; inhibition at 10 µM (hERG (KCNH2)): < 10%
0.05	14	16	2.8	C[C@@H](OC[C@H](O)CNC(C)(C)Cc1ccc(Cl)cc1F)c1ccccc1C1CC2CC1C1C(C(=O)O)C21 (mixture of isomers)	–
0.018	–	33	2.6	Cc1ccc(CC(C)(C)NC[C@@H](O)CO[C@H](C)c2ccccc2C2CC3CC2C2C(C(=O)O)C32)cc1Cl (mixture of isomers)	–
3.5	38	23	–	C[C@@H](OC[C@H](O)CNC(C)(C)CC1Cc2ccccc2C1)c1ccccc1C1CC2CC1C1C(C(=O)O)C21 (mixture of isomers)	–
0.146	90	< 8	1.5	CC(C)(CC1Cc2ccccc2C1)NC[C@@H](O)COc1cc(CCC(=O)O)cc(F)c1F [RONACALERET]	Cmax [10]: 300 nM; IC50 [15]: 0.32 µM; bioavailability [11]: 12%; Activity (Rattus norvegicus [14]): inactive; inhibition at 10 µM (hERG (KCNH2)): < 10%
